# From ChEMBL document CHEMBL1806361, “Discovery of potent, selective, and orally bioavailable quinoline-based dipeptidyl peptidase IV inhibitors targeting Lys554” (Bioorg Med Chem, 2011)
# Key:
# [1] = Solubility of the compound in water at pH 6.8 by HPLC analysis; type: physicochemical
# [2] = Metabolic stability in human liver microsomes at 1 uM after 60 mins by HPLC with UV detectors in presence of NADPH; type: ADME, Microsome; conditions: read-out: Stability
# How it was run: (§1)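 Hepatic microsomes (0.2 mg protein/mL final) and compound (1 µM final) were mixed on ice. Reaction started with NADPH, run 60 min at 37 °C, and stopped with ice-cold acetonitrile. Zero-time controls were quenched before compound addition.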
# [3] = Metabolic stability in dog liver microsomes at 1 uM after 60 mins by HPLC with UV detectors in presence of NADPH; type: ADME, Canis lupus familiaris, Microsome; conditions: read-out: Stability; how it was run: as §1
# [4] = Metabolic stability in rat liver microsomes at 1 uM after 60 mins by HPLC with UV detectors in presence of NADPH; type: ADME, Microsome; conditions: read-out: Stability; how it was run: as §1
# [5] = Volume of distribution at steady state in rat at 1 mg/kg, po and 0.1 mg/kg, iv by LC/MS/MS; type: ADME, organism-based; conditions: in vivo, read-out: Vdss
# How it was run: (§2)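 Compound given orally at 1.0 mg/kg and intravenously at 0.1 mg/kg to rats and dogs. Blood sampled after dosing and spun to plasma. Plasma deproteinized with acetonitrile containing internal standard, then centrifuged. Supernatant diluted in 0.01 M ammonium acetate and spun again before LC/MS/MS quantitation. Values are means and SD of three experiments.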
# [6] = test system: Rattus norvegicus; test: AUC in rat at 1 mg/kg, po by LC/MS/MS; type: ADME, organism-based, Plasma; design: dose 1 mg/kg, route oral; conditions: in vivo; how it was run: as §2
# [7] = test system: Rattus norvegicus; test: Oral bioavailability in rat at 1 mg/kg by LC/MS/MS; type: ADME, organism-based; conditions: in vivo; how it was run: as §2
# [8] = Volume of distribution at steady state in dog at 1 mg/kg, po and 0.1 mg/kg, iv by LC/MS/MS; type: ADME, organism-based, Canis lupus familiaris; conditions: in vivo, read-out: Vdss; how it was run: as §2
# [9] = test system: Canis familiaris; test: AUC in dog at 1 mg/kg, po by LC/MS/MS; type: ADME, organism-based, Canis lupus familiaris, Plasma; design: dose 1 mg/kg, route oral; conditions: in vivo; how it was run: as §2
# [10] = test system: Canis familiaris; test: Oral bioavailability in dog at 1 mg/kg by LC/MS/MS; type: ADME, organism-based, Canis lupus familiaris; conditions: in vivo; how it was run: as §2
smiles,measurement,setting,value
Cc1ccc(-c2c(CN)c(CC(C)C)nc3ccc(N4CC(=O)NCC4=O)cc23)cc1.Cl.Cl,solubility,[1],> 5000 µg/mL
same,microsomal CLint at 1 µM,[2],16 µL/min/mg
same,microsomal CLint at 1 µM,[3],2 µL/min/mg
same,microsomal CLint at 1 µM,[4],96 µL/min/mg
same,Vd,[5],10.7 L/kg
same,AUC,[6],28.5 ng·h/mL
same,F,[7],8%
same,Vd,[8],1.49 L/kg
same,AUC,[9],1410 ng·h/mL
same,F,[10],49.2%
